Assay outcomes as filed in PubChem BioAssay.
The list is not random: actives were taken first. Their share in the collection is about 3.5%.
MrgX1 PAM: allosterically activates human MrgX1 receptor signaling; 310,000 tested, 0.63% active; Q96LB2; B-score at 10 µM; AID 588675; MrgX1-HEK293, Fluo-4 calcium flux, FDSS; hits give high values;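 active = plate-corrected calcium response at least 3 library SD above typical, normal starting fluorescence, not activating the receptor alone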;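 also: compound read alongside a low EC10 to EC30 dose of BAM8-22 agonist; peak minus trough fluorescence over baseline measured at the second addition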
Target sequence (Q96LB2 whole entry, looked up): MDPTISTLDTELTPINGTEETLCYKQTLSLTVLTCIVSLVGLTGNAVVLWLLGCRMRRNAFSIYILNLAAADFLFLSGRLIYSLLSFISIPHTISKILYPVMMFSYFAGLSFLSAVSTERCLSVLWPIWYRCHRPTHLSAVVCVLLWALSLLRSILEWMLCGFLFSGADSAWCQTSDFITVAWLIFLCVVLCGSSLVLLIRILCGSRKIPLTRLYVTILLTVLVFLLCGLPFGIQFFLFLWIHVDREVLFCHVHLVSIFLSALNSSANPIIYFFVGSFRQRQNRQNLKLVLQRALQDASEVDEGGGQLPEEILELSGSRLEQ
RGS4 act: potentiators or activators of RGS4; HEK293 M3R/inducible RGS4, carbachol calcium flux Fluo4; hits give low values; B-score at 10 µM; 310,000 tested, 0.92% active; AID 463111;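 active = B-score of the integrated calcium signal more than 4 SD below the library mean, with starting fluorescence not abnormally high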;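 also: negative B-score means reduced calcium response which marks RGS4 activation or potentiation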
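Assay system: Inducible-RGS4 HEK293 cells carrying M3 receptor | Schedule: Compound preincubation 20 min at room temperature before agonist | Signal: Kinetic calcium fluorescence imaging with Fluo4-AM dye, 2 µM | Read-out basis: B score from integrated fluorescence ratio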
RGS4 block: inhibitors of human RGS4. P49798. HEK293 M3R/RGS4 inducible, Fluo-4 calcium flux; hits give high values; triggered by carbachol at its EC20. B-score at 10 µM. 310,000 tested, 0.45% active. AID 463165;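 active = B-score, a plate-corrected calcium signal, over three deviations above library mean, with baseline fluorescence within five deviations of library mean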;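 also: RGS4 expression induced by doxycycline in cells with stable M3 receptor; B-score is computed from the integrated fluorescence ratio over baseline after carbachol; higher B-score means a larger calcium signal and so more RGS4 inhibition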
MrgX1 antagonist: antagonists of human MrgX1 receptor; Q96LB2; MRGX1-HEK293 calcium flux, Fluo-4, BAM8-22 antagonism; hits give low values; B-score at 10 µM; 310,000 tested, 1.3% active; AID 588676;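 active = calcium-response B-score plate-corrected more than 3 library SD below zero, starting fluorescence within 5 deviations, no agonist response on first addition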;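 also: peak minus trough fluorescence over baseline after final BAM8-22 challenge near maximal dose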
MrgX1 agonist: activates human MrgX1 receptor signaling; Q96LB2; MrgX1-HEK293 cells, Fluo-4 calcium fluorescence, agonist mode; hits give high values; B-score at 10 µM; 310,000 tested, 0.44% active;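 active = calcium response B-score plate-corrected fluorescence ratio at least 3 library SD, with starting fluorescence B-score inside 5 SD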
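Assay system: stable human MrgX1 HEK293 cell line. Quantity: 15,000 cells per well. Schedule: cells plated overnight, dye loaded 0.5 h 37 °C, 0.5 h room temperature. Detection: Fluo-4 NW calcium-flux fluorescence, kinetic read. Read-out basis: peak-minus-minimum fluorescence over baseline, converted to B scores. Control set: positive and negative control wells on each plate.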
An asterisk follows results filed as active; i = inactive; x = no result shown.

SMILES	MrgX1 PAM	RGS4 act	RGS4 block	MrgX1 antagonist	MrgX1 agonist
CNC[C@H](CC1CCCCC1)NC[C@H](Cc1ccccc1)NCCC12CC3CC(CC(C3)C1)C2	7.73*	-8.91*	i	-9.5*	i
COc1ccc(Cl)cc1NC(=O)c1c(-c2ccccc2)noc1C	i	i	i	i	i
COc1ccc(C(=O)N/N=C/c2sc3ccccc3c2O)cc1	i	i	i	i	39.4*
CCN(CC)c1nc2c(c(=O)n(C)c(=O)n2C)n1CC(=O)c1ccccc1	i	i	i	i	i
O=C1/C(=C/C=C/c2ccco2)SC(=S)N1NS(=O)(=O)c1ccccc1	7.9*	x	x	i	i
c1cc2c(cc1CN1CCN(C3CCCCCC3)CC1)OCO2	i	-7.56*	i	i	i
CN(c1cccc(NC(=O)c2ccc(Cl)c(S(=O)(=O)N3CCOCC3)c2)c1)S(C)(=O)=O	i	i	i	i	i
N#C/C(=C\c1ccc(Sc2ccccc2)o1)c1nc2ccccc2[nH]1	7.59*	i	i	i	i
COc1cc(/C=C2\CCC/C(=C\c3ccc(O)c(OC)c3)C2=O)ccc1O	i	-9.86*	i	-5.74*	i
COC(=O)CCC(=O)OC1(C)C(=O)C2=CN(Cc3ccc(OC)cc3)C(c3ccc(OC)cc3)=CC2=C(Br)C1=O (stereo unspecified)	i	i	i	-4.86*	i
COc1ccc2c(c1OC)C(=O)N1C2SC(C)(C)[C@H]1C(=O)NC1CC1 (stereo partly specified)	i	i	i	i	i
CC(C)c1ccccc1OCC(=O)Nc1cc(S(=O)(=O)N2CCOCC2)ccc1N1CCCC1	i	i	i	i	i
CCCOc1ccccc1C1CC(=O)NC(C)=C1C(=O)OCC(C)C (stereo unspecified)	i	i	i	i	i
CC(=O)O[C@@H]1C[C@H]2C(C)(C)C(=O)C=C[C@]2(C)[C@H]2CC[C@@]3(C)[C@H](c4ccoc4)OC(=O)[C@H]4O[C@]43[C@@]21C	9.75*	i	i	i	i
O=C(O)c1ccc(N/N=C/C=C/c2ccc([N+](=O)[O-])o2)cc1	i	i	i	-4.55*	i
CCCCNc1c(-c2cccc(-c3cc(C(C)=O)cs3)c2)nc2ccc(C)cn12	i	-7.08*	i	i	i
CCOC(=O)Cn1ncn(-c2ccc(OC(F)(F)F)cc2)c1=O	i	i	i	i	i
COc1ccc(CNC(=O)C(c2ccco2)N(C(=O)c2snc(C(N)=O)c2N)c2cccc(OC)c2)cc1 (stereo unspecified)	i	i	i	i	i
CC(C)(C)c1ccc(OCCCNC2CCCC2)cc1	i	-7.37*	i	i	i
NS(=O)(=O)c1ccc(CCNCc2cc(Br)ccc2OCc2ccccc2F)cc1	i	i	i	-4.72*	i
O=C(N/N=C/c1c(O)n(-c2ccc(Cl)cn2)c(=O)c2ccccc12)c1ccncc1	i	-9.57*	i	i	i
CC(=O)OCCC(NS(=O)(=O)OCC(Cl)(Cl)Cl)c1ccccc1 (stereo unspecified)	i	i	i	i	i
C/C(=N\NC(=O)C1(C)NC(C)(C)Cc2ccccc21)c1ccccc1 (stereo unspecified)	i	i	i	i	i
CC(=O)Nc1ccc(S(=O)(=O)Nc2nc3ccccc3nc2Nc2ccc3ccccc3c2)cc1	i	i	i	i	i
CC(C)c1ccc(N(CC(=O)NCCSCc2ccco2)S(C)(=O)=O)cc1	7.13*	i	i	i	i
SMILES	MrgX1 PAM	RGS4 act	RGS4 block	MrgX1 antagonist	MrgX1 agonist
C=CCN1C(=O)/C(=C/c2ccc(O)c(OC)c2)S/C1=N/c1nccs1	9.04*	i	i	i	i
COc1ccc(-n2c(O)c(C=Nc3ccccc3)c3ccccc3c2=O)cc1	i	i	i	i	i
CCn1c(=O)n(CC)c2cc(S(=O)(=O)Nc3c(C)cccc3C)ccc21	i	i	i	i	i
N#CCCn1nc(-c2ccccc2)c2ccccc2c1=O	i	i	i	i	i
N#C/C(=C\c1ccc([N+](=O)[O-])o1)c1nc2ccccc2[nH]1	i	i	i	-4.51*	i
CN(C)CCNC(C(=O)Nc1cccc(C(F)(F)F)c1)c1ccccc1 (stereo unspecified)	i	-7.11*	i	i	i
CN(C)c1ccc(C(CNS(=O)(=O)c2ccc([N+](=O)[O-])cc2)N2CCCC2)cc1 (stereo unspecified)	i	i	i	i	i
Oc1ccccc1C1=Nc2nc3ccccc3n2C(c2ccccc2)C1 (stereo unspecified)	16.8*	i	i	i	i
O=C(Nc1cccc(NC(=O)c2ccc(-c3cccc(Br)c3)o2)c1)c1ccco1	i	-8.95*	i	i	i
